Ki, inhibition and EC50 data for two molecules are collected here from ChEMBL document CHEMBL1138590, “Discovery of novel dihydro-9,10-ethano-anthracene carboxamides as glucocorticoid receptor modulators” (Bioorg Med Chem Lett, 2009).

The target of one assay is T1, Estrogen receptor (Homo sapiens, UniProt P03372).
T1 sequence (P03372 whole entry): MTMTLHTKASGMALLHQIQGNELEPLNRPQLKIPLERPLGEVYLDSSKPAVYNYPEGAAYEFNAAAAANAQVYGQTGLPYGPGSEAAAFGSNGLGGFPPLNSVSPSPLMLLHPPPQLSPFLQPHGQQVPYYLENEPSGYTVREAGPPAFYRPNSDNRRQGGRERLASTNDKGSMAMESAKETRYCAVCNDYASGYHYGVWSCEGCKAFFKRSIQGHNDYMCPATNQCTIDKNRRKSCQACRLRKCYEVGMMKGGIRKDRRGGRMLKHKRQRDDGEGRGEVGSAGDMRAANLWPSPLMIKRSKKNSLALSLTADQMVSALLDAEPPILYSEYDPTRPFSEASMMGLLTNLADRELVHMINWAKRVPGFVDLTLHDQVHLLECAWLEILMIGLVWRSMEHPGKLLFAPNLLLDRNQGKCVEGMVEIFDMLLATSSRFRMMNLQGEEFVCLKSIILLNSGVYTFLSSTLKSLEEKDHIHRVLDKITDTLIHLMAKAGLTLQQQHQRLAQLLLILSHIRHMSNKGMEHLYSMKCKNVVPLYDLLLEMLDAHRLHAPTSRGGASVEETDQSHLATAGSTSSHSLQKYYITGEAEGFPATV
Nature of the assay: Displacement of […] from estrogen receptor alpha by fluorescence polarization assay. In outline: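 Fluorescence polarization competition binding: the test compound competes with a fluorescently labelled ligand for binding to the full-length receptor or its ligand-binding domain. IC50 is fitted from the polarization signal with a four-parameter logistic equation. Ki is derived by Cheng–Prusoff, Ki = IC50/(1 + ligand concentration/Kd). Values are means of duplicate experiments.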

In assay [1] the target is T2, Mineralocorticoid receptor (Homo sapiens) (UniProt P08235).
T2 sequence (whole entry): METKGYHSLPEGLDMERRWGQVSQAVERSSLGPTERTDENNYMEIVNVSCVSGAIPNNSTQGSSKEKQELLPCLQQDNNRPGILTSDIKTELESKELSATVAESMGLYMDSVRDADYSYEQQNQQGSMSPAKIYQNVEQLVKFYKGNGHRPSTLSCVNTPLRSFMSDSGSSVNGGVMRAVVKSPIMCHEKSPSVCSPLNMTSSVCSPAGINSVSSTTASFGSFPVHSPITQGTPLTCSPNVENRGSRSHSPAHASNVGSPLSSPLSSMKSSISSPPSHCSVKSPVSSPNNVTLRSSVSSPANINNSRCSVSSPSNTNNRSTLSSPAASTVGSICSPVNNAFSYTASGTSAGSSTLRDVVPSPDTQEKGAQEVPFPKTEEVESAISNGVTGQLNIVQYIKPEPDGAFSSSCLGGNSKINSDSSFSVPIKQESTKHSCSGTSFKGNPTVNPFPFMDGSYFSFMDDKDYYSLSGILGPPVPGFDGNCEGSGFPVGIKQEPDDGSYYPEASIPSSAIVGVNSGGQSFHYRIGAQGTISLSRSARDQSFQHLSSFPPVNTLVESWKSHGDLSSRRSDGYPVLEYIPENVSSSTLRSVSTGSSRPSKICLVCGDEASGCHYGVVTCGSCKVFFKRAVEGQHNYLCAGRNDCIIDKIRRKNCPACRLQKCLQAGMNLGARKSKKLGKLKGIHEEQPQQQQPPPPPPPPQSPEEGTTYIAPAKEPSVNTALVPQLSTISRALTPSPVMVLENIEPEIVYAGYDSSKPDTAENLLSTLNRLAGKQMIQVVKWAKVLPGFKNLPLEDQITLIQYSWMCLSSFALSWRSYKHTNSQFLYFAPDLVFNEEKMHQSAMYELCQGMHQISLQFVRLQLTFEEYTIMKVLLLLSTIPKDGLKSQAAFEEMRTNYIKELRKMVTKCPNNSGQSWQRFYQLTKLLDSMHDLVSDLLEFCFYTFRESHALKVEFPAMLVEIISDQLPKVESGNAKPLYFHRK
The assay can be described thus: Antagonist activity at mineralocorticoid receptor in human A549 cells assessed as inhibition of 1.25 nM aldosterone-induced effect at 0.1 uM. It is filed as functional, cell-based.

The target in assay [2] is T3, Glucocorticoid receptor (Homo sapiens, UniProt P04150).
T3 sequence (P04150 whole entry): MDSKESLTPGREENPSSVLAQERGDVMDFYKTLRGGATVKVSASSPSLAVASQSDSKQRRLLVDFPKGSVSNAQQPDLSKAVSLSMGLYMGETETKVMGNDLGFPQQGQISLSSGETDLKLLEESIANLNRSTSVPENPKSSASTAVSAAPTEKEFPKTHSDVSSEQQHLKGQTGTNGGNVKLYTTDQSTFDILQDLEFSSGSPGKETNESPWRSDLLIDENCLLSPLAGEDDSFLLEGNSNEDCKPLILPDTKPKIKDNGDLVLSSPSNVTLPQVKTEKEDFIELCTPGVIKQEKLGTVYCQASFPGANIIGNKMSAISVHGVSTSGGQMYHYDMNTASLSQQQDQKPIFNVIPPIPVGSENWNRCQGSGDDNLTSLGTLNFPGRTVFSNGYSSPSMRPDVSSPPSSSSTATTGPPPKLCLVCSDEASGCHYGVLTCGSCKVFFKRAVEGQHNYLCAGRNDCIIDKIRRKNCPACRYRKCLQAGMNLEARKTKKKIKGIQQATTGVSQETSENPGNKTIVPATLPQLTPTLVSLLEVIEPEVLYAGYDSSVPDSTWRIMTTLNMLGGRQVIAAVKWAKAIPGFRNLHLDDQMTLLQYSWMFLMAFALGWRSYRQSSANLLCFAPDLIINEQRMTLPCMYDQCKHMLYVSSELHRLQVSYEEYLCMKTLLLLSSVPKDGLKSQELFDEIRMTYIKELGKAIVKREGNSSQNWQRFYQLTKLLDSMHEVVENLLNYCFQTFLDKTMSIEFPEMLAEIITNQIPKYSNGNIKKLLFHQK
Nature of the assay: Transrepression activity at GR in IL-1-beta-stimulated human A549 cells assessed as inhibition of NF-kappaB-dependent E-selectin transcription by luciferase reporter gene assay. The format is cell-based.

Assay [3] has as its target T3, Glucocorticoid receptor. The assay can be described thus: Agonist activity at GR ligand binding domain expressed in human NP1 cells assessed as glucocorticoid response element transactivation by GAL4 luciferase reporter gene assay. It is filed as cell-based.

Consider `C[C@@]1(C(=O)Nc2nccs2)CC2c3ccccc3C1c1ccccc12`, for which, at Estrogen receptor, the Ki amounted to 15 µM. Moreover, the inhibition in assay [1] turned out to be 3%.

With `C[C@@]1(C(=O)Nc2nccs2)CC2(C#N)c3ccccc3C1c1ccccc12`, at Estrogen receptor, the affinity, expressed as Ki, was 26.3 µM. In addition, the 50% effective concentration (EC50) was 0.0194 µM on Glucocorticoid receptor [2] and over 10 µM at Glucocorticoid receptor [3]. For the same molecule, the inhibition in assay [1] came out at 47%.
